Shown are actives, neighbours in structure and some others; about 2.3% of the full set was active somewhere.
TRPC6 activator: activators of mouse TRPC6 channel | Q61143 | HEK293-TRPC6 membrane potential dye fluorescence; hits give high values | B-score at 10 µM | 310,000 compounds, 0.13% hits | AID 2550;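 active means B-score of the integrated fluorescence ratio above library mean plus 3 SD, and starting fluorescence ratio within library mean plus 5 SD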;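 further: higher score means more depolarization so channel activation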
Target sequence (Q61143 whole entry, looked up): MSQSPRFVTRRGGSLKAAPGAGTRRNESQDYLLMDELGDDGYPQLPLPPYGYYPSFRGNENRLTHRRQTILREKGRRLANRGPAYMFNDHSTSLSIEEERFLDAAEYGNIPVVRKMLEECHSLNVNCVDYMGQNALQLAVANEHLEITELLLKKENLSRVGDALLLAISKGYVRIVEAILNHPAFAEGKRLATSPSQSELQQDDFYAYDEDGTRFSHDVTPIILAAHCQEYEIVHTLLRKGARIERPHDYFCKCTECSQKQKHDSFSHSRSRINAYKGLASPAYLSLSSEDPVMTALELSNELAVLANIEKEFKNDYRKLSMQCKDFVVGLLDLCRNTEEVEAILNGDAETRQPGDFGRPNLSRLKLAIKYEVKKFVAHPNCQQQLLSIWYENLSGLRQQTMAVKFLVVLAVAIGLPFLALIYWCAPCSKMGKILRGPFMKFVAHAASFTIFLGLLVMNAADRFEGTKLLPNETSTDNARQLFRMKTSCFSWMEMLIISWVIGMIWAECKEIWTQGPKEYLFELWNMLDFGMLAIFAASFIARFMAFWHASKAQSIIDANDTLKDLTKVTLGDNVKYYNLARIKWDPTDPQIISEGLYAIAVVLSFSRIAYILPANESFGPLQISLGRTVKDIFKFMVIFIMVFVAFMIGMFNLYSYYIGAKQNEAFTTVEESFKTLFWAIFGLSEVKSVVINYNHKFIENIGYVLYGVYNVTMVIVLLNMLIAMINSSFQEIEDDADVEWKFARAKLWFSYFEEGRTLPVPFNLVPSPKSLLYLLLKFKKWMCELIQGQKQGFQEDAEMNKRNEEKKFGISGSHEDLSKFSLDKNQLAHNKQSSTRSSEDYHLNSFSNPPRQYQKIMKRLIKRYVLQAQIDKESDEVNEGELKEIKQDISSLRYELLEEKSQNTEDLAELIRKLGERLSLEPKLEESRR
TRPC4 potent: allosteric potentiators of mouse TRPC4 channel; AID 2227; 310,000 compounds, 0.42% hits; HEK293 TRPC4beta/mu-opioid, DAMGO EC20, Fluo-4 Ca2+ flux; hits give high values; B-score at 10 µM;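 active means B-score of calcium response area above 5 SD of library B-scores, with initial fluorescence ratio within 5 SD of library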;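 further: B-score of integrated fluorescence ratio over time as area under calcium response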
TRPC6 inh: mouse TRPC6 channel inhibition. Q61143. HEK293-TRPC6, membrane potential dye, ACh-evoked depolarization; hits give low values. B-score at 10 µM. 310,000 compounds, 1.1% hits;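 active means B-score under library mean minus 3 SD, initial fluorescence not abnormally high, positive integrated signal ratio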;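 further: B-score derived from integrated fluorescence ratio over the kinetic read; more negative B-score means stronger inhibition of depolarization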
TRPC4 inh: inhibitors of mouse TRPC4 channel; AID 2247; Q9QUQ5; 300,000 compounds, 0.39% hits; HEK293 TRPC4beta/mu-opioid, DAMGO-evoked Fluo4 calcium flux; hits give low values; B-score at 10 µM;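 active means B-score over 3 SD under the library average, no early fluorescence shift, positive overall ratio signal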
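Test system – stable TRPC4beta/mu-opioid receptor HEK293 cells · Probe or stimulus – DAMGO, a submaximal dose followed by a maximal one · Dosing – one concentration per compound · Signal – Fluo4 calcium fluorescence by kinetic imaging, 5 s 1 Hz baseline · Evaluation – per-well B score of integrated baseline-normalized Fluo4 ratio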
TRPC4 act: opens the mouse TRPC4 cation channel | Q9QUQ5 | HEK293 TRPC4beta/mu-opioid, Fluo4 calcium fluorescence; hits give high values | B-score at 10 µM | 310,000 compounds, 0.49% hits | AID 2237;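 active means B-score above 5 SD of library B-scores, and initial fluorescence ratio not above library mean plus 5 SD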;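 further: positive B-score marks a calcium rise read as TRPC4 activation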
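Assay system: HEK293 cells stably co-expressing mouse TRPC4beta and mu-opioid receptor / Timing: Fluo4 dye loading 45 min at room temperature, 110 s recording / Signal: Fluo4 calcium-sensitive dye fluorescence, kinetic, 1 Hz baseline / Read-out: integrated baseline-normalised fluorescence ratio, converted to per-well B score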
TRPC4 sel inh 2: second selectivity test of TRPC6 inhibitors: effect on mouse TRPC4; shares compounds with TRPC6 inh; AID 2776; inhibition, % at 10 µM; 920 compounds, 42% hits; HEK293 TRPC4/MOR, membrane potential dye fluorescence; channel activated by saturating DAMGO dose;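 active means compounds whose fluorescence signal differed from control wells by over 3 SD, either direction, in both duplicate plates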
TRPC4 spec: mouse TRPC4 off-target activity of TRPC6 inhibitors; 920 compounds, 61% hits; shares compounds with TRPC6 inh; HEK293 TRPC4/mu-opioid, membrane potential fluorescence; activity change, negative = inhibition, % at 10 µM;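 active means rise or fall in signal beyond 3 SD of buffer-only wells in both replicate plates, either sign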;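 further: integrated kinetic ratio of fluorescence range over baseline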
HEK293 MPD ctr 2-1: parental HEK293 nonspecific activity of TRPC6 inhibitors, second screen | signal change vs control, % at 10 µM | parental HEK293 membrane potential dye fluorescence; maximal acetylcholine challenge after compound addition | 920 compounds, 31% hits | shares compounds with TRPC6 inh;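 active means membrane potential signal moving either way by over 3 SD of the maximum-effect control, in both duplicate plates, meaning non-specific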
HEK293 MPD ctr-1: counter-screen for TRPC6 inhibitors: effect in parental HEK293 cells | shares compounds with TRPC6 inh | parental HEK293 membrane potential dye fluorescence | membrane potential signal change, % at 10 µM | 920 compounds, 60% hits | AID 2780;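 active means membrane potential signal shifting up or down by more than 3 SD of buffer-only wells, on both duplicate plates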
HEK293 MPD ctr-2: counter-screen for TRPC6 modulators: effect in parental HEK293 cells; shares compounds with TRPC6 inh; membrane potential dye fluorescence; membrane potential signal change, % at 10 µM; 2,400 compounds, 51% hits;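 active means membrane potential signal moves up or down beyond 5 SD from buffer-only wells, on both duplicate plates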
HEK293 MPD ctr 2-2: second check of TRPC6 modulator effects in parental HEK293 cells. shares compounds with TRPC6 inh. membrane potential dye fluorescence; after compound, maximal acetylcholine stimulation. inhibition, % at 10 µM. 2,400 compounds, 14% hits;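 active means membrane potential signal drops by more than 5 SD from the mean control signal, in both duplicate plates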;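 further: plate controls were acetylcholine ECmax control wells for no effect and buffer only wells for full effect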
TRPC4/MOR mod: mouse TRPC4 off-target activity of TRPC6 modulators | shares compounds with TRPC6 inh | HEK293 TRPC4/mu-opioid, membrane potential fluorescence | percent change from control (negative = decrease, positive = increase), % at 10 µM | 2,400 compounds, 69% hits | AID 488927;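 active means membrane potential signal moved up or down beyond 5 SD of buffer control wells, in both duplicate plates, actives on both sides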;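 further: plate controls were assay buffer wells for no effect and DAMGO maximal-effect wells for full effect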
TRPC4 ctr inh 2: second check of whether TRPC6 modulators also affect mouse TRPC4. 2,400 compounds, 55% hits. shares compounds with TRPC6 inh. inhibition, % at 10 µM. HEK293 TRPC4/mu-opioid, membrane potential dye fluorescence; stimulated with maximal-effect DAMGO;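 active means drop in membrane potential signal beyond 5 SD of the control wells in both duplicate plates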;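 further: TRPC4 counter screen for TRPC6 hits run under conditions tuned for TRPC6 not TRPC4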
TRPC6 inh conf: confirmation of mouse TRPC6 inhibitors; HEK293-TRPC6, membrane potential dye, ACh-evoked depolarization; inhibition, % at 10 µM; shares compounds with TRPC6 inh; 3,300 compounds, 43% hits;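 active means fluorescence ratio falls more than 5 SD below the full-stimulation control mean, in both duplicate runs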;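 further: integrated fluorescence ratio of peak minus minimum over baseline after agonist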
TRPC6 act confirm: mouse TRPC6 activator confirmation. shares compounds with TRPC6 inh. HEK293-TRPC6 membrane potential dye fluorescence, FDSS. AID 488961. activation, % at 10 µM. 2,800 compounds, 11% hits;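 active means ratio signal rise beyond 5 SD above unstimulated control wells' mean, seen in both duplicate runs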;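 further: plate controls were buffer EC0 wells for no effect and acetylcholine ECmax response for full effect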
Active calls of the source: *; i = inactive; . = no result given.

SMILES	TRPC6 activator	TRPC4 potent	TRPC6 inh	TRPC4 inh	TRPC4 act	HEK293 MPD ctr-2	HEK293 MPD ctr 2-2	TRPC4/MOR mod	TRPC4 ctr inh 2	TRPC6 inh conf	TRPC6 act confirm	others
O=C(Nc1ccccc1)Nc1ncc([N+](=O)[O-])s1	i	i	-7.4*	i	i	.	.	.	.	96%*	.	TRPC4 sel inh 2=54%*;TRPC4 spec=43%*;HEK293 MPD ctr 2-1=i;HEK293 MPD ctr-1=21%*
CCOC(=O)C1=C(c2ccccc2)N(C)C(=O)NC1c1ccc(O)c(OC)c1 (stereo unspecified)	i	i	-9.2*	i	i	.	.	.	.	i	i	TRPC4 sel inh 2=i;TRPC4 spec=0.0%*;HEK293 MPD ctr 2-1=i;HEK293 MPD ctr-1=0.0%*
CN1CCCC1CCNc1ccc2c(=O)c3ccccc3oc2c1 (stereo unspecified)	i	i	-9.5*	i	i	.	.	.	.	i	i	TRPC4 sel inh 2=74%*;TRPC4 spec=-10%*;HEK293 MPD ctr 2-1=i;HEK293 MPD ctr-1=i
COc1ccc(C2NC(=O)NC(O)(C(F)(F)F)C2C(=O)c2ccc(C)cc2)cc1 (stereo unspecified)	i	i	-9.6*	i	i	.	.	.	.	65%*	i	TRPC4 sel inh 2=i;TRPC4 spec=i;HEK293 MPD ctr 2-1=14%*;HEK293 MPD ctr-1=i
CC(NC(=O)c1ccccc1)c1nnc(SCC(=O)Nc2nnc(C3CC3)s2)n1C (stereo unspecified)	i	i	i	i	i	.	.	.	.	.	.
O=C(c1cc2nc(-c3ccco3)cc(C(F)(F)F)n2n1)N1CCN(Cc2ccccc2)CC1	i	i	-6.7*	i	i	.	.	.	.	i	i	TRPC4 sel inh 2=i;TRPC4 spec=5.7%*;HEK293 MPD ctr 2-1=227%*;HEK293 MPD ctr-1=2.3%*
CC(Oc1ccccc1)C(=O)Nc1nnc(S(=O)(=O)N(C)c2ccccc2)s1 (stereo unspecified)	i	i	i	i	i	.	.	.	.	.	.
Cn1c(=O)n(Cc2ccc(F)cc2)c(=O)c2c1nc1n2CCCN1Cc1ccccc1	i	i	-5.1*	i	i	i	i	i	i	i	i
COc1cc(/C=N/NC(=O)c2ccccc2Cl)ccc1Oc1ccc([N+](=O)[O-])cn1	i	i	i	i	i	.	.	.	.	.	.
CC1CCCCN1C(=O)c1c([N+](=O)[O-])cnn1C (stereo unspecified)	i	i	i	i	i	.	.	.	.	.	.
CCOC(=O)N1CCC(N2Cc3cccc(C(=O)N4CCN(c5cccc(Cl)c5)CC4)c3C2=O)CC1	i	i	-6.3*	i	i	100%*	i	22%*	i	42%*	.
C=CCN(c1ccc(C(=O)NCCCn2ccnc2)cc1)S(C)(=O)=O	i	i	i	i	i	.	.	.	.	.	.
COc1cc(/C=N/NC(=O)c2ccc(-c3ccccc3)cc2)cc(OC)c1OC	i	i	i	i	i	.	.	.	.	.	.
CCN(CC)CCCNc1oc(-c2cccc(Cl)c2)nc1C#N	i	i	-6.1*	i	i	i	i	i	34%*	54%*	i
O=C(C[n+]1ccc(Cc2ccccc2)cc1)Nc1ccc([N+](=O)[O-])cc1Cl	i	i	-7.6*	i	i	.	.	.	.	i	i	TRPC4 sel inh 2=i;TRPC4 spec=-27%*;HEK293 MPD ctr 2-1=i;HEK293 MPD ctr-1=-334%*
CCc1cccc(OCC(=O)Nc2cc(S(=O)(=O)N3CCOCC3)ccc2N2CCCC2)c1	i	i	i	i	i	.	.	.	.	.	.
O=C1[C@@H]2Cc3c([nH]c4ccccc34)CN2C(=O)CN1CCCCCO	i	i	i	i	i	.	.	.	.	.	.
CCCCCOc1ccc(CSC(=N)N)cc1[N+](=O)[O-]	i	i	-7.6*	i	i	.	.	.	.	80%*	i	TRPC4 sel inh 2=46%*;TRPC4 spec=i;HEK293 MPD ctr 2-1=i;HEK293 MPD ctr-1=-130%*
CC/C(=C\c1oc2cc3ccccc3cc2[n+]1CC)Nc1ccccc1	i	i	-5.1*	i	i	i	i	i	80%*	59%*	i
CCc1ccc(-c2cc(C)no2)cc1S(=O)(=O)N1CCN(C(=O)c2ccco2)CC1	i	i	i	i	i	.	.	.	.	.	.
Cc1ccc(Cl)cc1N1CCN(C(=O)c2ccc(NS(=O)(=O)c3c(C)noc3C)cc2)CC1	i	i	-6.2*	i	i	i	i	i	i	70%*	.
C=C(C)CN(CC)c1nc(N)c2c(N)nc3c(c2c1C#N)CC(=O)N3C12CC3CC(CC(C3)C1)C2	i	i	i	i	i	.	.	.	.	.	.
N=c1c2c3c(sc2ncn1CCCO)CCCC3	i	i	i	i	i	.	.	.	.	.	.
CCOC(=O)N1CCN(C(=O)c2ccc(Cn3c(=S)[nH]c4ccc(Br)cc4c3=O)cc2)CC1	i	i	i	i	i	.	.	.	.	.	.
CCC(=O)N(CCC(c1ccc(C)cc1)c1ccco1)Cc1ccco1 (stereo unspecified)	i	i	i	i	i	.	.	.	.	.	.
CN(C)C(CNC(=O)c1ccc(S(=O)(=O)Nc2cccc(C(F)(F)F)c2)cc1)c1ccco1 (stereo unspecified)	i	i	i	i	i	.	.	.	.	.	.
Fc1ccc(-c2cn(-c3ccccc3)c3[n+]2CCS3)cc1	i	i	i	i	i	.	.	.	.	.	.

Screens: PubChem, Johns Hopkins Ion Channel Center
